# Results: ChEMBL document CHEMBL1153726, “Synthesis and anticancer activity of sclerophytin-inspired hydroisobenzofurans” (Bioorg Med Chem Lett, 2009)
# Key:
# Type in all cases: functional
# OVCAR-5 [1] = assay: Growth inhibition of human OVCAR5 cells at 1 nM after 96 hrs by MTT assay; design: scale not given: the % may be the effect or the level left
# IGROV-1 [2] = assay: Growth inhibition of human IGROV1 cells at 1 nM after 96 hrs by MTT assay; design: scale not given: the % may be the effect or the level left
# UACC-62 = assay: Growth inhibition of human UACC62 cells at 1 nM after 96 hrs by MTT assay; design: scale not given: the % may be the effect or the level left
# UACC-257 = assay: Growth inhibition of human UACC257 cells at 1 nM after 96 hrs by MTT assay; design: scale not given: the % may be the effect or the level left
# MOLT-4 [3] = assay: Growth inhibition of human MOLT4 cells at 1 nM after 96 hrs by MTT assay; design: scale not given: the % may be the effect or the level left
# PC-3 [4] = assay: Growth inhibition of human PC3 cells at 10 uM after 96 hrs by MTT assay; design: scale not given: the % may be the effect or the level left
# SN12C [5] = assay: Growth inhibition of human SN12C cells at 10 uM after 96 hrs by MTT assay; design: scale not given: the % may be the effect or the level left
# 786-0 = assay: Growth inhibition of human 786-0 cells at 10 uM after 96 hrs by MTT assay; design: scale not given: the % may be the effect or the level left
# Malme-3M = assay: Growth inhibition of human MALME-3M cells at 10 uM after 96 hrs by MTT assay; design: scale not given: the % may be the effect or the level left
# SF-268 = assay: Growth inhibition of human SF268 cells at 10 uM after 96 hrs by MTT assay; design: scale not given: the % may be the effect or the level left
# HOP-92 = assay: Growth inhibition of human HOP92 cells at 10 uM after 96 hrs by MTT assay; design: scale not given: the % may be the effect or the level left
# [6] = Growth inhibition of human RPMI8266 cells at 10 uM after 96 hrs by MTT assay; design: scale not given: the % may be the effect or the level left
# MOLT-4 [7] = assay: Growth inhibition of human MOLT4 cells at 10 uM after 96 hrs by MTT assay; design: scale not given: the % may be the effect or the level left
# DU-145 = assay: Growth inhibition of human DU145 cells at 1 nM after 96 hrs by MTT assay; design: scale not given: the % may be the effect or the level left
# OVCAR-5 [8] = assay: Growth inhibition of human OVCAR5 cells after 96 hrs by MTT assay; conditions: OVCAR-5, 96 h
# Summary of the method: (§1)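 Tested in the NCI 60-cell-line panel in five-dose format; GI50 and LC50 values reported for each cell line.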
# ACHN = assay: Growth inhibition of human ACHN cells after 96 hrs by MTT assay
# PC-3 [9] = assay: Growth inhibition of human PC3 cells after 96 hrs by MTT assay; conditions: PC-3, 96 h; summary of the method: as §1
# K562 = assay: Growth inhibition of human K562 cells at 10 nM after 96 hrs by MTT assay; design: scale not given: the % may be the effect or the level left
# NCI-H322M = assay: Growth inhibition of human NCI-H322M cells after 96 hrs by MTT assay
# Summary of the method: (§2)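 Run in the NCI 60 human tumour cell line panel as a five-dose assay. GI50 and LC50 were reported for each cell line.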
# NCI-H23 [10] = assay: Growth inhibition of human NCI-H23 cells after 96 hrs by MTT assay; conditions: NCI-H23, 96 h; summary of the method: as §2
# [11] = Growth inhibition of human Hs 578T cells at 1 uM after 96 hrs by MTT assay; design: scale not given: the % may be the effect or the level left
# UO-31 [12] = assay: Growth inhibition of human UO31 cells at 1 uM after 96 hrs by MTT assay; design: scale not given: the % may be the effect or the level left
# T47D [13] = assay: Growth inhibition of human T47D cells at 100 nM after 96 hrs by MTT assay; design: scale not given: the % may be the effect or the level left
# CAKI-1 = assay: Growth inhibition of human Caki1 cells at 100 nM after 96 hrs by MTT assay; design: scale not given: the % may be the effect or the level left
# OVCAR-8 = assay: Growth inhibition of human OVCAR8 cells at 100 nM after 96 hrs by MTT assay; design: scale not given: the % may be the effect or the level left
# OVCAR-5 [14] = assay: Growth inhibition of human OVCAR5 cells at 100 nM after 96 hrs by MTT assay; design: scale not given: the % may be the effect or the level left
# OVCAR-3 = assay: Growth inhibition of human OVCAR-3 cells at 100 nM after 96 hrs by MTT assay; design: scale not given: the % may be the effect or the level left
# SK-MEL-2 = assay: Growth inhibition of human SK-MEL-2 cells at 100 nM after 96 hrs by MTT assay; design: scale not given: the % may be the effect or the level left
# MDA-MB-435 [15] = assay: Growth inhibition of human MDA-MB-435 cells at 100 nM after 96 hrs by MTT assay; design: scale not given: the % may be the effect or the level left
# HT-29 = assay: Growth inhibition of human HT-29 cells at 100 nM after 96 hrs by MTT assay; design: scale not given: the % may be the effect or the level left
# NCI-H23 [16] = assay: Growth inhibition of human NCI-H23 cells at 100 nM after 96 hrs by MTT assay; design: scale not given: the % may be the effect or the level left
# T47D [17] = assay: Growth inhibition of human T47D cells at 10 nM after 96 hrs by MTT assay; design: scale not given: the % may be the effect or the level left
# UO-31 [18] = assay: Growth inhibition of human UO31 cells at 10 nM after 96 hrs by MTT assay; design: scale not given: the % may be the effect or the level left
# SN12C [19] = assay: Growth inhibition of human SN12C cells at 10 nM after 96 hrs by MTT assay; design: scale not given: the % may be the effect or the level left
# MDA-MB-435 [20] = assay: Growth inhibition of human MDA-MB-435 cells at 10 nM after 96 hrs by MTT assay; design: scale not given: the % may be the effect or the level left
# LOX IMVI = assay: Growth inhibition of human LOXIMVI cells at 10 nM after 96 hrs by MTT assay; design: scale not given: the % may be the effect or the level left
# SW-620 = assay: Growth inhibition of human SW620 cells at 10 nM after 96 hrs by MTT assay; design: scale not given: the % may be the effect or the level left
# COLO 205 [21] = assay: Growth inhibition of human COLO205 cells at 10 nM after 96 hrs by MTT assay; design: scale not given: the % may be the effect or the level left
# IGROV-1 [22] = assay: Growth inhibition of human IGROV1 cells at 1 uM after 96 hrs by MTT assay; design: scale not given: the % may be the effect or the level left
# SK-MEL-28 = assay: Growth inhibition of human SK-MEL-28 cells at 1 uM after 96 hrs by MTT assay; design: scale not given: the % may be the effect or the level left
# HCT-15 = assay: Growth inhibition of human HCT15 cells at 1 uM after 96 hrs by MTT assay; design: scale not given: the % may be the effect or the level left
# COLO 205 [23] = assay: Growth inhibition of human COLO205 cells at 1 uM after 96 hrs by MTT assay; design: scale not given: the % may be the effect or the level left
# NCI-H460 = assay: Growth inhibition of human NCI-H460 cells at 1 uM after 96 hrs by MTT assay; design: scale not given: the % may be the effect or the level left
# [24] = Growth inhibition of human RPMI8266 cells at 1 uM after 96 hrs by MTT assay; design: scale not given: the % may be the effect or the level left
# [25] = read-out: Log10GI50 (converted)
# [26] = read-out: Log10LC50 (converted)
# [27] = read-out: LC50 (the source's name)
smiles,measurement,setting,value
C=C(C)[C@H]1CC=C(C)C2=CO[C@@H](c3ccccc3F)[C@@H]21,Activity,OVCAR-5 [1],97%
same,Activity,IGROV-1 [2],91%
same,Activity,UACC-62,88%
same,Activity,UACC-257,91%
same,Activity,MOLT-4 [3],106%
same,Activity,PC-3 [4],22.47%
same,Activity,SN12C [5],100.7%
same,Activity,786-0,93.62%
same,Activity,Malme-3M,101.14%
same,Activity,SF-268,105.37%
same,Activity,HOP-92,66.62%
same,Activity,[6],18.49%
same,Activity,MOLT-4 [7],74.3%
same,Activity,DU-145,88%
same,GI50,OVCAR-5 [8]; read-out: GI50,23.6 µM
same,LC50 (50% lethal concentration),OVCAR-5 [8]; read-out: LC50,72.3 µM
same,GI50,OVCAR-5 [8]; [25],23.4 µM
same,LC50 (50% lethal concentration),OVCAR-5 [8]; [26],72.4 µM
same,TGI,OVCAR-5 [8]; read-out: Log10TGI (converted),41.7 µM
same,TGI,OVCAR-5 [8]; read-out: TGI,41.3 µM
same,GI50,ACHN; read-out: GI50,6.39 µM
same,CC50,ACHN; [27],43.8 µM
same,GI50,ACHN; [25],6.46 µM
same,CC50,ACHN; [26],43.7 µM
same,TGI,ACHN; read-out: Log10TGI (converted),19.1 µM
same,TGI,ACHN; read-out: TGI,19 µM
same,GI50,PC-3 [9]; read-out: GI50,2490 nM
same,CC50,PC-3 [9]; [27],57.2 µM
same,GI50,PC-3 [9]; [25],2510 nM
same,CC50,PC-3 [9]; [26],57.5 µM
same,TGI,PC-3 [9]; read-out: Log10TGI (converted),16.6 µM
same,TGI,PC-3 [9]; read-out: TGI,16.5 µM
same,Activity,K562,95%
same,GI50,NCI-H322M; read-out: GI50,9.5 µM
same,CC50,NCI-H322M; [27],54.6 µM
same,GI50,NCI-H322M; [25],9.55 µM
same,CC50,NCI-H322M; [26],55 µM
same,TGI,NCI-H322M; read-out: Log10TGI (converted),23.4 µM
same,TGI,NCI-H322M; read-out: TGI,23.2 µM
same,GI50,NCI-H23 [10]; read-out: GI50,4.88 µM
same,CC50,NCI-H23 [10]; [27],51.4 µM
same,GI50,NCI-H23 [10]; [25],4.9 µM
same,CC50,NCI-H23 [10]; [26],51.3 µM
same,TGI,NCI-H23 [10]; read-out: Log10TGI (converted),19.5 µM
same,TGI,NCI-H23 [10]; read-out: TGI,19.4 µM
same,Activity,[11],28%
same,Activity,UO-31 [12],42%
same,Activity,T47D [13],76%
same,Activity,CAKI-1,87%
same,Activity,OVCAR-8,93%
same,Activity,OVCAR-5 [14],100%
same,Activity,OVCAR-3,90%
same,Activity,SK-MEL-2,76%
same,Activity,MDA-MB-435 [15],84%
same,Activity,HT-29,82%
same,Activity,NCI-H23 [16],85%
same,Activity,T47D [17],89%
same,Activity,UO-31 [18],83%
same,Activity,SN12C [19],87%
same,Activity,MDA-MB-435 [20],83%
same,Activity,LOX IMVI,91%
same,Activity,SW-620,97%
same,Activity,COLO 205 [21],84%
same,Activity,IGROV-1 [22],56%
same,Activity,SK-MEL-28,53%
same,Activity,HCT-15,31%
same,Activity,COLO 205 [23],50%
same,Activity,NCI-H460,31%
same,Activity,[24],-52%
